MrgX1 antag = human MrgX1 receptor antagonism, primary screen. MRGX1-HEK293 calcium flux, Fluo-4, BAM8-22 antagonism; active compounds read low. B-score at 10 µM. Q96LB2. 310,000 compounds, 1.3% hits;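 active means calcium-response B-score plate-corrected more than 3 library SD below zero, starting fluorescence within 5 deviations, no agonist response on first addition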;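 further: peak minus trough fluorescence over baseline after final BAM8-22 challenge near maximal dose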
Target sequence (Q96LB2 whole entry, looked up): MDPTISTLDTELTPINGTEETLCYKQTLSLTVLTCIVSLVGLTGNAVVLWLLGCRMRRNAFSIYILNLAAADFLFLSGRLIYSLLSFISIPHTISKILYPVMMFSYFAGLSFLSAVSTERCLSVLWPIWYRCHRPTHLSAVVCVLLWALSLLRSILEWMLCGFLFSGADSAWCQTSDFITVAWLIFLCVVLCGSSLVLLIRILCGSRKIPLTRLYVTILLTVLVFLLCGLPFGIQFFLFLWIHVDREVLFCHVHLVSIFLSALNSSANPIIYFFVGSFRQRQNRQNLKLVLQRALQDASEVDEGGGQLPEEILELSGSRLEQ
MrgX1 ag = activates human MrgX1 receptor signaling | Q96LB2 | MrgX1-HEK293 cells, Fluo-4 calcium fluorescence, agonist mode; active compounds read high | B-score at 10 µM | 310,000 compounds, 0.44% hits | AID 588627;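 active means calcium response B-score plate-corrected fluorescence ratio at least 3 library SD, with starting fluorescence B-score inside 5 SD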
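Assay system: MrgX1-expressing HEK293 cells / Amount: fifteen thousand cells per well / Doses: test compound in the initial addition of three / Timing: cells plated overnight, dye loaded 0.5 h 37 °C, 0.5 h room temperature / Technique: kinetic calcium dye fluorescence, Fluo-4 NW / Control set: positive and negative controls per plate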
RGS4 inh = inhibitors of human RGS4; B-score at 10 µM; HEK293 M3R/RGS4 inducible, Fluo-4 calcium flux; active compounds read high; triggered by carbachol at its EC20; P49798; 310,000 compounds, 0.45% hits;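 active means B-score, a plate-corrected calcium signal, over three deviations above library mean, with baseline fluorescence within five deviations of library mean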;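 further: RGS4 expression induced by doxycycline in cells with stable M3 receptor; B-score is computed from the integrated fluorescence ratio over baseline after carbachol; higher B-score means a larger calcium signal and so more RGS4 inhibition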
Target sequence (P49798 whole entry, looked up): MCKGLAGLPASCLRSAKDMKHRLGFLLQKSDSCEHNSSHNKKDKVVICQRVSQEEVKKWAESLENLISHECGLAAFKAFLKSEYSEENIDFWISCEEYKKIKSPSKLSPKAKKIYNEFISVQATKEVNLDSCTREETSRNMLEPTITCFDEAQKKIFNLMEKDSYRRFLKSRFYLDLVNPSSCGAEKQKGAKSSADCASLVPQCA
RGS4 act = RGS4 potentiation or activation | HEK293 M3R/inducible RGS4, carbachol calcium flux Fluo4; active compounds read low | B-score at 10 µM | 310,000 compounds, 0.92% hits | AID 463111;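 active means B-score of the integrated calcium signal more than 4 SD below the library mean, with starting fluorescence not abnormally high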;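 further: negative B-score means reduced calcium response which marks RGS4 activation or potentiation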
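test system = HEK293 cells with stable M3R and inducible RGS4 | schedule = recording 10 s baseline at 1 Hz, 100 s post-agonist | technique = Fluo4-AM (2 µM) calcium-flux fluorescence, kinetic read | measure = Agonist-evoked peak-minus-minimum fluorescence over baseline, integrated ratio, B score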
MrgX1 PAM = allosterically activates human MrgX1 receptor signaling | Q96LB2 | MrgX1-HEK293, Fluo-4 calcium flux, FDSS; active compounds read high | B-score at 10 µM | 310,000 compounds, 0.63% hits;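 active means plate-corrected calcium response at least 3 library SD above typical, normal starting fluorescence, not activating the receptor alone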;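 further: compound read alongside a low EC10 to EC30 dose of BAM8-22 agonist; peak minus trough fluorescence over baseline measured at the second addition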
MrgX1 antag conf = human MrgX1 receptor antagonism, re-confirmation screen | 2,300 compounds, 19% hits | AID 602420 | MrgX1-HEK293, BAM8-22 calcium flux, Fluo-4; active compounds read low | shares compounds with MrgX1 antag | remaining BAM8-22 calcium response % of control (active compounds read low), % at 10 µM;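 active means remaining agonist calcium response no higher than 100% minus 3 SD of agonist-only control wells, with starting fluorescence near control levels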;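 further: agonist BAM8-22 given at a near maximal EC90 to ECmax level; peak minus minimum fluorescence divided by baseline after agonist addition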
HEK293 Ca flux = activity in parental HEK293 cells lacking MrgX1 | fluorescence ratio F(max-min)/F0 at 10 µM | 4,000 compounds, 2% hits | shares compounds with MrgX1 antag | Fluo-4 calcium fluorescence, FDSS;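 active means duplicate-averaged calcium fluorescence ratio at least three times the standard deviation of buffer wells, a nonspecific response in parental cells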
HEK293 Ca counter = activity in parental HEK293 cells without MrgX1. shares compounds with MrgX1 antag. parental HEK293 calcium flux, Fluo-4 fluorescence ratio; active compounds read high. fluorescence ratio F(max-min)/F0 at 10 µM. 4,000 compounds, 0.4% hits. AID 624114;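 active means calcium fluorescence ratio, averaged over duplicates, at least 3 SD of the buffer-well ratio, meaning a nonspecific response in receptor-free cells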;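 further: untransfected parental HEK293 lacking MrgX1 used as counterscreen for MrgX1 allosteric activators; fluorescence change taken during the second addition on a kinetic imager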
HEK293 Ca cntr2 = activity in parental HEK293 cells lacking MrgX1 receptor. AID 624115. 4,000 compounds, 8.7% hits. shares compounds with MrgX1 antag. fluorescence ratio F(max-min)/F0 at 10 µM. Fluo-4 calcium fluorescence (FDSS); active compounds read high;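 active means calcium fluorescence ratio at least three times the spread of buffer wells, meaning a non-specific response in parental cells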
Hits are given with their value; – = inactive; · = not tested or not shown. Sampled rows, rich in hits. Any-hit rate of the full collection: about 3.5%.

SMILES | MrgX1 antag | MrgX1 ag | RGS4 inh | RGS4 act | MrgX1 PAM | MrgX1 antag conf | HEK293 Ca flux | HEK293 Ca counter | HEK293 Ca cntr2
COc1ccc(N2CCN(C(=O)c3oc4ccccc4c3NC(=O)Cc3ccc(OC)c(OC)c3)CC2)cc1 | – | – | – | – | – | · | · | · | ·
Cc1cccc(CCNS(=O)(=O)c2ccc3c(c2)CCN3C(=O)CCC(=O)O)c1 | – | – | – | – | – | · | · | · | ·
Cc1noc(C)c1CSc1ncnc2ccccc12 | -7.7 | – | – | – | – | – | – | – | –
CC(C)=CCc1cc([C@@H]2CC(=O)c3ccc(O)c(CC=C(C)C)c3O2)ccc1O | – | – | – | – | – | · | · | · | ·
Cc1ccc(S(=O)(=O)N2CCC(=O)N(C(COCc3cccc(C)c3)Cc3ccccc3)CC2)cc1 (stereo not given) | – | – | – | – | – | · | · | · | ·
Cc1ccc(NS(=O)(=O)c2ccc(C)c(C(=O)N3CCN(C)CC3)c2)cc1 | – | – | – | – | – | · | · | · | ·
COCCCN(C(=O)Cc1coc2cc(C)c(C)cc12)c1c(N)n(Cc2ccccc2)c(=O)[nH]c1=O | – | – | – | – | – | · | · | · | ·
COc1cccc([C@@H]2CC=C(C(=O)O)[C@H](c3ccc(Cl)cc3)N2S(=O)(=O)c2ccc(C)cc2)c1 | – | – | · | · | – | · | · | · | ·
O=c1oc2c3c4c(cc2s1)CCCN4CCC3 | – | – | – | – | – | · | · | · | ·
Cc1ccc(S(=O)(=O)/N=c2\scc(C)n2C)cc1 | -5.5 | – | – | – | – | – | – | – | –
CCc1nnc(NC(=O)CSc2nnc(CCc3nc4ccccc4[nH]3)n2C)s1 | – | – | – | – | – | · | · | · | ·
CC(NC(=O)Cn1cnnn1)C12CC3CC(CC(C3)C1)C2 (stereo not given) | -6.8 | – | – | – | – | – | – | – | –
CC(=O)Nc1ccc(S(=O)(=O)N2CCC(c3nc4ccc(C)cc4[nH]3)CC2)cc1 | – | – | – | – | – | · | · | · | ·
O=C(CSCc1nc2ccccc2[nH]1)Nc1ccc2ccccc2c1 | -4.9 | – | – | – | – | – | – | – | –
O=C(/C=C1\SC(=O)NC1=O)Nc1ccc(C(=O)O)cc1 | -10 | – | – | – | – | – | – | – | –
CC(=O)c1ccccc1NC(=O)c1ccc2c(c1)NC(=O)C(C)S2 (stereo not given) | – | – | – | – | – | · | · | · | ·
CCNC(=S)Nc1ccc(Cl)cc1 | -6.03 | – | – | – | – | – | – | – | –
CCc1ccccc1S(=O)(=O)c1c(C)cc(C)nc1Cl | -5.02 | – | – | – | – | – | – | – | –
COC(=O)[C@H](Cc1ccccc1)NC(=O)NCCC1=CCCCC1 | – | – | – | – | – | · | · | · | ·
COc1ccc(OCC(=O)N/N=C(\C)CC(=O)Nc2cccc([N+](=O)[O-])c2)cc1 | -11 | – | – | – | – | – | – | – | –
CCOc1ccc(C(C)=O)cc1COc1cccnc1[N+](=O)[O-] | – | – | – | – | – | · | · | · | ·
OCCN1CCN(CC/C=C2/c3ccccc3CSc3ccccc32)CC1 | – | – | – | – | – | · | · | · | ·
CCC(=O)N(Cc1cc2cccc(C)c2[nH]c1=O)c1ccccc1OC | -5.29 | – | – | – | – | – | – | – | –
O=C(COc1ccc(Br)cc1)Nc1ccc(C(=O)Nc2ccccc2C(=O)O)cc1 | -7.1 | – | – | – | – | – | – | – | –
Cn1c(=O)c2nnn(/N=C(\c3ccccc3)C3CC3)c2n(C)c1=O | -5.1 | – | – | – | – | 68% | – | – | –
CCn1c(/C=C/c2ccc(F)cc2)nc2ccccc2c1=O | – | – | – | – | – | · | · | · | ·
